CHOP inhibitor = inhibitors of CHOP promoter induction, primary screen, cell-based, unfolded protein response, luciferase reporter | CHO-K1 CHOP-promoter luciferase, tunicamycin-induced, 15-18 h | inhibition, % at 10 µM | 220,000 tested, 3.8% active | AID 2732, 2010;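 active means compounds that reduced the stress-induced luciferase reporter signal by more than about 70% of percent inhibition, limit read from the data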
Tb MetRS inh = T. brucei MetRS inhibitors, primary screen, biochemical, luminescence; AID 624268, 2012; methionyl-tRNA synthetase (Trypanosoma brucei brucei); inhibition, % at 11.9 µM; purified T. brucei MetRS, ATP depletion, Kinase-Glo luminescence; 360,000 tested, 0.4% active;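 active means inhibition above a per-plate cutoff of the control wells' mean inhibition plus 3 SD, cut at about 5.5% in these data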
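Test system – parasite MetRS enzyme · Reagent – substrates ATP, L-methionine and bulk Escherichia coli tRNA · Doses – 11.9 µM compound single dose, 0.9% DMSO · Times – 15 min enzyme-compound preincubation, 2 h reaction, 10 min detection, 25 °C · Signal – Kinase-Glo luminescence, ATP depletion format · Controls – DMSO-only wells as low control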
EBV gp42 inh = Epstein-Barr virus gp42 inhibitors, primary screen, biochemical, uHTS, fluorescence polarization | inhibition, % (tested at 21.74 µM) | Fluorescence polarization binding assay, mP read-out | AID 1085, 2008 | 220,000 tested, 0.42% active | Glycoprotein 42 (Epstein-Barr virus (strain AG876)), Q1HVG2; in the data active means inhibition above about 50%
Target sequence (Q1HVG2 whole entry, looked up): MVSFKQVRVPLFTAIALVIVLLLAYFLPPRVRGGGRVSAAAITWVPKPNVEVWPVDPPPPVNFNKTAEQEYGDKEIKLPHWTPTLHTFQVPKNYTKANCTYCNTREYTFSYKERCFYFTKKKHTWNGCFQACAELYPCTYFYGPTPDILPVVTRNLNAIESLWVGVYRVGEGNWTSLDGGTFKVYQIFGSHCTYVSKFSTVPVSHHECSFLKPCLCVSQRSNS
WT yeast gro inh = growth inhibition of WT strain, primary screen, mitochondrial fusion inhibitor project, WT and mutant strains, chemical genetic. mitochondrial fusion phenotypic screen. inhibition, % at 10 µM. 190,000 tested, 2.1% active. AID 1362, 2008; in the data active means inhibition above about 58%; tested in S. cerevisiae
MPTP block = mitochondrial permeability transition pore inhibitors, primary screen, biochemical, isolated mouse mitochondria, absorbance; Ca2+ swelling absorbance, 30 min; inhibition, % at 10 µM; 360,000 tested, 1.4% active;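 active means inhibition of 50% or more, scaled per plate between neutral and stimulator controls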
GRIN3A LBD mod = binders of NR3A ligand-binding domain, primary screen, biophysical, differential scanning fluorimetry, uHTS; 340,000 tested, 2.5% active; Glutamate receptor ionotropic, NMDA 3A (GRIN3A) ligand-binding domain; AID 1259313, 2017; Tm shift relative to glycine control, % at 25 µM; NR3A LBD differential scanning fluorimetry, Tm shift; 0% = protein alone, 100% = glycine-bound protein;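 active means melting temperature shift of at least 10% of the positive control shift, at one fixed dose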
Large screens that a line does not name were inactive. Shown are actives, neighbours in structure and some others; about 6.4% of the full set was active somewhere.

CCc1ccc(OCC2NCCc3cc(OC)c(OC)cc32)cc1 (configuration not stated)	none (no result: CHOP inhibitor, EBV gp42 inh, WT yeast gro inh)
CC(=O)Nc1ccc(NC(=O)Cn2nc([N+](=O)[O-])c(Br)c2C)cc1	none
N#Cc1ccc(S(=O)(=O)N2CCN(C(=O)[C@@H]3CCCN3C(=O)c3cccs3)CC2)cc1	none (no result: CHOP inhibitor, EBV gp42 inh, WT yeast gro inh)
CC(C)CCn1nnnc1C(c1ccccc1)N1CCN(C)CC1 (configuration not stated)	none
CC(C)COc1ccc(C(=O)Nc2ccc([N+](=O)[O-])cc2)cc1	none
CCN=C1SC(C(=O)Nc2ccc(Cl)c(Cl)c2)CC(=O)N1CC (configuration not stated)	CHOP inhibitor 73.6
O=C(CSc1n[nH]c(-c2ccncc2)n1)Nc1ccccc1	GRIN3A LBD mod 27 (no result: CHOP inhibitor, EBV gp42 inh, WT yeast gro inh)
COc1cccc(-c2c(C(=O)N/N=C(\C)c3ccc(Cl)s3)nnn2-c2nonc2N)c1	GRIN3A LBD mod 11 (no result: CHOP inhibitor, EBV gp42 inh, WT yeast gro inh)
Cc1nn2cc(-c3ncc(C(F)(F)F)cc3Cl)cnc2c1Br	CHOP inhibitor 74.1
CCCC1C2C(=O)N(c3ccccc3OC)C(=O)C2ON1c1ccccc1 (configuration not stated)	GRIN3A LBD mod 20
COc1cccc(CN(C)C(c2ccccc2)c2ccccc2)c1OC	none (no result: CHOP inhibitor, EBV gp42 inh, WT yeast gro inh)
CCCCn1c(N)c(N(CCOC)C(=O)C2CCN(C(=O)c3ccccc3C)CC2)c(=O)[nH]c1=O	none (no result: CHOP inhibitor, EBV gp42 inh, WT yeast gro inh)
CCCOc1ccc(/C=C/C(=O)NCc2ccccc2)cc1	GRIN3A LBD mod 12
C/C(=N/OC(=O)c1c(-c2ccccc2Cl)noc1C)c1cnccn1	none
Oc1ccc(N=Nc2n[nH]c(-c3ccc(Cl)cc3)n2)cc1	CHOP inhibitor 75, GRIN3A LBD mod 24
COc1ccc(NC(=O)c2ccco2)cc1NC(=O)c1ccco1	none
NNC(=O)c1ccc(COc2cccc3ccccc23)o1	none (no result: WT yeast gro inh)
CCOC(=O)CCC1(C(=O)OC)C(=O)CCCCCC=C1C(=O)OC (configuration not stated)	none (no result: CHOP inhibitor, EBV gp42 inh, WT yeast gro inh, GRIN3A LBD mod)
CC(=O)c1c(NCc2ccccc2)nc(=O)n(-c2ccccc2)c1C	none
COCCNC(=S)NN=C1CCCCCC1	none
Cc1ccc(NC(=O)CN2C(=O)/C(=C3\SC(=S)N(C4CCS(=O)(=O)C4)C3=O)c3ccccc32)cc1 (configuration not stated)	EBV gp42 inh 105
C=CCNC(=S)NNc1nc2c(c(=O)[nH]1)C1(CCCCC1)Cc1ccccc1-2	CHOP inhibitor 93
COc1ccc2cc3c(N)nn(C(=O)c4cccc(F)c4)c3nc2c1	none (no result: WT yeast gro inh)
CCOC(=O)c1c(C)[nH]c(C)c1C(=O)COC(=O)c1cc2ccccc2cc1OC	none
Cc1ccc(C)c(Cn2cnc3c(cnn3C(C)(C)C)c2=O)c1	WT yeast gro inh 61
OCCCNC(=S)Nc1ccc(Nc2ccccc2)cc1	none
O=C(CSc1nnc(SCc2ccccc2)s1)N/N=C/C=C\c1ccco1	EBV gp42 inh 53
O=C(Nc1ccccc1Cl)Nc1cccnc1Cl	GRIN3A LBD mod 19
COc1cc(OC)cc(C(=O)OCC(=O)NCc2ccc3c(c2)OCO3)c1	none
CCC1=NN(C(=O)Cc2ccc(OC)c(OC)c2)C(O)(C(F)(F)F)C1 (configuration not stated)	none
CSc1nsc2nc(=O)c(/C=C3\C=Nc4ccccc43)c(N)n12	GRIN3A LBD mod 22
CC(Oc1ccccc1C(N)=O)C(=O)Nc1ccc(S(=O)(=O)N2CCCC2)cc1 (configuration not stated)	none (no result: CHOP inhibitor, EBV gp42 inh, WT yeast gro inh)
COC(=O)c1nc2n(n1)C(c1cc(OC)ccc1OC)C(C(=O)OC1CCCCC1)=C(C)N2 (configuration not stated)	CHOP inhibitor 80 (no result: WT yeast gro inh)
COc1cc(C(=O)Nc2ccc3c(c2)Cc2cc(NC(=O)c4cc(OC)c(OC)c(OC)c4)ccc2-3)cc(OC)c1OC	GRIN3A LBD mod 24
CCN(CC)S(=O)(=O)c1cc(NC(=O)C(C)OC(=O)c2[nH]c(C)c(C(C)=O)c2C)ccc1C (configuration not stated)	none
COc1ccc(CCNS(=O)(=O)c2cccc(S(=O)(=O)N3CCCC3)c2)cc1OC	GRIN3A LBD mod 14
CCN1C(=O)C(CC(=O)Nc2ccc(F)cc2)N(Cc2ccc3c(c2)OCO3)C1=S (configuration not stated)	GRIN3A LBD mod 28

High-throughput results as filed in PubChem BioAssay.
